KCNQ1 pot = potentiates or activates the human KCNQ1 potassium channel | CHO-K1 KCNQ1, thallium flux FluxOR fluorescence; stronger effect = higher value | B-score at 10 µM | 0.35% of 310,000 active | AID 2648;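 active = fluorescence ratio B-score, a plate-corrected score, at least three library SD, with initial intensity B-score within 5 SD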
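Doses: Single concentration per compound, DMSO matched to controls | Test system: KCNQ1-transfected CHO-K1 cells | Timing: 90 min dye loading and 20 min compound exposure, both at room temperature | Measured by: Kinetic FluxOR thallium fluorescence, 10-s 1-Hz baseline, 110-s post-stimulus read | Medium: Assay buffer with matched DMSO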
Kir21 block = blocks the mouse Kir2.1 inward-rectifier potassium channel; P35561; HEK293-Kir2.1, FluxOR thallium flux fluorescence; stronger effect = lower value; AID 1672; B-score at 10 µM; 0.85% of 310,000 active;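 active = fluorescence ratio B-score at or below minus 3 SD of library scores, with starting-brightness B-score within 2 SD, cut at about -4.2 in these data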;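 also: channel flux triggered by added potassium and thallium sulfate stimulus; B-score of peak minus minimum fluorescence over baseline after thallium stimulus; more negative B-score means stronger Kir2.1 block with less thallium influx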
KCNK3 block = human KCNK3 channel inhibition, primary screen. O14649. 0.84% of 340,000 active. B-score at 10 µM. CHO-KCNK3 thallium flux, FluxOR fluorescence; stronger effect = lower value;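 active = B-score under library mean minus 4 SD, starting fluorescence ratio at most library mean plus 5 SD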;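 also: more negative B-score means stronger inhibition of thallium flux through KCNK3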
hERG rescue = hERG (human) protection from proarrhythmic block | 0.51% of 310,000 active | CHO-hERG, FluxOR thallium flux, dofetilide IC70 present | activation (rescue from dofetilide block), less the hit threshold, % at 10 µM | Q12809;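 active = activation above the mean of controls blocked by dofetilide plus 5 SD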;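 also: thallium influx through hERG after potassium depolarization seen as dye fluorescence rise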
KCNK9 block = human KCNK9 channel inhibition | Q9NPC2 | B-score at 10 µM | HEK293 KCNK9, FluxOR thallium flux fluorescence; stronger effect = lower value | 1.2% of 310,000 active;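 active = ratio B-score over 3 SD below the library mean, with starting fluorescence within 5 SD of its mean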;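 also: negative B-score means less thallium flux so channel inhibition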
Target sequence (Q9NPC2 whole entry, looked up): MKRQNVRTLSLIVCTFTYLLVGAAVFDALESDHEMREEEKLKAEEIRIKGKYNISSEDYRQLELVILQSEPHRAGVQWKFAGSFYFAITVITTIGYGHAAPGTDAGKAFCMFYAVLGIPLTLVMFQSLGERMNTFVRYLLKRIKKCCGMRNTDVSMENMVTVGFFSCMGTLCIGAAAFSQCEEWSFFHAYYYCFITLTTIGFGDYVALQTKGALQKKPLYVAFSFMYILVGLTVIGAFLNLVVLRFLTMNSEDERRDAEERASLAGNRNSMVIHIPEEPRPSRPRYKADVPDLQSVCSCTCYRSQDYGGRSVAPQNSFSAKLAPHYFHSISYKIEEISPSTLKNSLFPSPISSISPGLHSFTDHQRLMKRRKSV
KCNQ1 block = human KCNQ1 channel inhibition | P51787 | CHO-K1 KCNQ1, FluxOR thallium flux fluorescence; stronger effect = higher value | B-score at 10 µM | 1.3% of 310,000 active | AID 2642;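 active = compounds whose thallium flux B-score, printed positive for inhibition, exceeds three library SD while starting fluorescence stays within three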;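 also: channel opened by potassium depolarization with thallium stimulus after 20 min compound exposure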
KCNQ1 block val = reconfirmed blocker of the human KCNQ1 potassium channel. inhibition, % at 10 µM. 93% of 1,600 active. KCNQ1 cell line, FluxOR thallium flux fluorescence. shares compounds with KCNQ1 block;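 active = primary screen active, with duplicate mean exceeding buffer control mean plus 3 SD of buffer wells, cut at about 28% in these data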
CHO Tl flux = counter-screen for KCNQ1 inhibitors: effect in parental CHO cells; shares compounds with KCNQ1 block; parental CHO-K1, FluxOR thallium flux fluorescence ratio; stronger effect = lower value; zero means no signal rise above baseline; fluorescence ratio (Tl flux) at 10 µM; 21% of 1,600 active; AID 588366;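 active = mean of duplicate thallium-flux fluorescence ratios in parental host cells more than 5 SD below the buffer control mean, cut at about 0.38 in these data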;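 also: ratio is peak minus minimum fluorescence divided by baseline fluorescence; actives read low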
KCNQ1 ephys val = blocks human KCNQ1 current in automated patch clamp; 20% of 490 active; calls only at 10 µM; AID 624120; shares compounds with KCNQ1 block; KCNQ1-CHO cells;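 active = KCNQ1 current drop exceeding 3 SD of negative control wells, seen in both duplicate runs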;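 also: steady state current during a 2 s step from -80 to +40 mV; negative values mean current inhibition and positive values mean potentiation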
KCNQ2 spec = rat KCNQ2 inhibition in KCNQ1 inhibitor specificity screen | shares compounds with KCNQ1 block | KCNQ2 cells, FluxOR thallium flux fluorescence | inhibition, % at 10 µM | 71% of 1,600 active | AID 651746;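 active = mean percent inhibition of the KCNQ2 thallium signal more than 5 SD above the buffer-only control wells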;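 also: KCNQ2 expressed in CHO cells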
KCNQ1-KCNE1 inh = KCNQ1 inhibitor that also blocks human KCNQ1/KCNE1 channel; inhibition, % at 10 µM; 77% of 1,600 active; shares compounds with KCNQ1 block; KCNQ1/KCNE1 cells, FluxOR thallium flux fluorescence;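 active = mean percent inhibition of duplicate wells above the buffer-only control mean plus 3 SD of those controls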
Each line names hits and unclear results; the compound was inactive in the other large screens (follow-up assays come after a bar, where shown). In the library only some 3.7% were active in any assay of this set; here they are far more common.

CCn1c(=NC(=O)C2COc3ccccc3O2)sc2c(C)ccc(OC)c21 (configuration not stated)	KCNK9 block -8, KCNQ1 block 7 | KCNQ1 block val 85 | CHO Tl flux inactive | KCNQ2 spec 110% | KCNQ1-KCNE1 inh 121%
C=CCn1c(=O)[nH]c2nc3cc(N=CN(C)C)c(C)cc3nc2c1=O	KCNQ1 block 8 | KCNQ1 block val 102 | CHO Tl flux 0.28 | KCNQ2 spec inactive | KCNQ1-KCNE1 inh 152%
COc1ccc2c(c1)c(CC(=O)Nc1ccccc1OC)c(C)n2C(=O)c1ccc(Cl)cc1	KCNQ1 block 7 | KCNQ1 block val 43 | CHO Tl flux inactive | KCNQ2 spec 91% | KCNQ1-KCNE1 inh 48%
Cc1nn(-c2ccccc2)c(C)c1NC(=O)COC(=O)/C=C/c1ccccc1	none
Cc1cc(C)c(S(=O)(=O)N2CCN=C2c2ccccc2)c(C)c1	none
CCC1(CC)Cc2ccccc2-c2nc(-c3ccccc3)oc(=O)c21	KCNQ1 block 7 | KCNQ1 block val 60 | CHO Tl flux inactive | KCNQ2 spec 103% | KCNQ1-KCNE1 inh 91%
CNC(=S)N(Cc1cc2cc(C)ccc2n2nnnc12)CC(C)(C)CN(C)C	none
FC(F)(F)c1ccc(NC(=S)NC2CCCCC2)cc1	KCNQ1 block 7 | KCNQ1 block val 65 | CHO Tl flux inactive | KCNQ2 spec 59% | KCNQ1-KCNE1 inh 37%
CCN(CC)CC(=O)Nc1sc(C)cc1C(=O)c1ccc(C)cc1	KCNQ1 block 7 | KCNQ1 block val 118 | CHO Tl flux inactive | KCNQ1 ephys val inactive | KCNQ2 spec 91% | KCNQ1-KCNE1 inh 154%
CC(NC(=O)c1cc(COc2ccc3ncccc3c2)on1)c1ccc(F)cc1 (configuration not stated)	KCNQ1 block 10 | KCNQ1 block val 108 | CHO Tl flux inactive | KCNQ1 ephys val active | KCNQ2 spec 92% | KCNQ1-KCNE1 inh 92%
COc1ccc(CCNC(=O)CCCn2ncn3c(cc4occc43)c2=O)c(OC)c1	none
COc1ccc(-n2cc(-c3ccccc3)[n+]3c2CCCCC3)cc1	none
CC1CCc2sc(C(=O)NN=C3CCC(c4ccccc4)CC3)cc2C1 (configuration not stated)	none
Cc1ccc(NC(=O)COC(=O)Cc2cccs2)cc1S(=O)(=O)N1CCOCC1	none
CCCCNC(=S)N1CCn2cccc2C1c1ccccc1 (configuration not stated)	none
CCOC(=O)C(C(=O)OCC)c1cc(Br)c2noc3c2c1C(=O)c1ccccc1-3	KCNQ1 block 16 | KCNQ1 block val 183 | CHO Tl flux 0.15 | KCNQ2 spec inactive | KCNQ1-KCNE1 inh inactive
CCN(CC(=O)NCc1ccc(Cl)cc1)C(=O)c1cccc(S(=O)(=O)Nc2ccc(OC)cc2)c1	none
COc1cccc(N2CCN(C3CCCC(C)C3)CC2)c1 (configuration not stated)	none
COc1ccc(NC(=O)N2C3CCCC2CC(NC(=O)c2ccccc2)C3)cc1 (configuration not stated)	none
